Data taken from ChEMBL document CHEMBL1132421, “N-[2,2-dimethyl-3-(N-(4-cyanobenzoyl)amino)nonanoyl]-L-phenylalanine ethyl ester as a stable ester-type inhibitor of chymotrypsin-like serine proteases: structural requirements for potent inhibition of alpha-chymotrypsin” (J Med Chem, 1999).

Key:
[1] = target: T1, Chymotrypsinogen A (Bos taurus, UniProt P00766); test: In vitro inhibition of bovine alpha chymotrypsin.
Summary of the method: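 Bovine pancreatic α-chymotrypsin (type I-S, 47 ng/mL) with N-succinyl-Ala-Ala-Pro-Phe-pNA (1.5 mM) in 50 mM HEPES pH 7.4 containing 0.1 mM NaCl, across a range of inhibitor concentrations. Incubated 120 min at 37 °C, then A405 read. IC50 taken from dose-inhibition curves, in triplicate. Chymostatin served as control.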

[2] = target: T2, Serine protease 1 (Bos taurus, UniProt P00760); test: Compound was tested by chromogenic assay for the inhibition of serine proteases like Bovine trypsin
T2 sequence (P00760 whole entry): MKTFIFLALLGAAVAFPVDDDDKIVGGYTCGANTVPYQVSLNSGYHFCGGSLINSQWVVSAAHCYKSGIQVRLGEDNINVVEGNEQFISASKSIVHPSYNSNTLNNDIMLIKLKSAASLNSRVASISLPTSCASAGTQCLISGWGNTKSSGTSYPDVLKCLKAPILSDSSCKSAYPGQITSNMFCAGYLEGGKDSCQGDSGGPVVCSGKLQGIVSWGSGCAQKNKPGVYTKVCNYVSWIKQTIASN
Summary of the method: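 Trypsin (1 U/mL; named porcine pancreatic in the methods, bovine in the table footnote) with Bz-L-Arg-pNA (1 mM) in 50 mM HEPES pH 7.4 containing 0.1 mM NaCl, with varied inhibitor concentrations. Incubated 120 min at 37 °C, then A405 read. IC50 from dose-inhibition curves, with leupeptin as control.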

[3] = test system: chymotrypsin; test: Percentage of intact compound after chymotrypsin cleavage at 37 degree C for 120 min; format: ADME; conditions: read-out: Stability
Summary of the method: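 Inhibitor (5 mM stock, diluted 1:100 by volume) incubated with bovine α-chymotrypsin (625 ng/mL solution) for 120 min at 37 °C. Intact compound and cleaved free acid quantified by reverse-phase HPLC (50–75% acetonitrile in 0.1% TFA over 25 min). Result given as percent intact compound relative to the initial amount.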

[4] = target: Chymotrypsin-like elastase family member 1 (Sus scrofa, UniProt P00772); test: Compound was tested by chromogenic assay for the inhibition of serine proteases like Porcine Elastase
Sequence of Chymotrypsin-like elastase family member 1 (P00772 whole entry): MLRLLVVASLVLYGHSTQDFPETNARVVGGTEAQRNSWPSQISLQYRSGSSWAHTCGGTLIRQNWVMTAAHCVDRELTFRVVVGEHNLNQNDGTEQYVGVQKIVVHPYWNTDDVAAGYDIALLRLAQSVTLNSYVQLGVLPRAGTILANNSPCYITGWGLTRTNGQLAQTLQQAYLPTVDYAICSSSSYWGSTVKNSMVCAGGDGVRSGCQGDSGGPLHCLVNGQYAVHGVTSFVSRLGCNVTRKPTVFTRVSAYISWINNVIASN
Summary of the method: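 Purified porcine pancreatic elastase (type III) with chromogenic substrate N-succinyl-Ala-Ala-Ala-pNA in 50 mM HEPES, pH 7.4, with NaCl. Enzyme and substrate were mixed with a range of inhibitor concentrations and held at 37 °C for 120 min. Activity was read as absorbance at 405 nm. IC50 was taken from dose-inhibition curves, with elastatinal as the reference inhibitor.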

[5] = target: T1, Chymotrypsinogen A; test: Compound was evaluated for inactivation of bovine alpha-Chymotrypsin Kinetic constant(Ki)
[6] = target: T3, Cathepsin G (Homo sapiens, UniProt P08311); test: Compound was tested by chromogenic assay for the inhibition of serine proteases like Human cathepsin G
T3 sequence (P08311 whole entry): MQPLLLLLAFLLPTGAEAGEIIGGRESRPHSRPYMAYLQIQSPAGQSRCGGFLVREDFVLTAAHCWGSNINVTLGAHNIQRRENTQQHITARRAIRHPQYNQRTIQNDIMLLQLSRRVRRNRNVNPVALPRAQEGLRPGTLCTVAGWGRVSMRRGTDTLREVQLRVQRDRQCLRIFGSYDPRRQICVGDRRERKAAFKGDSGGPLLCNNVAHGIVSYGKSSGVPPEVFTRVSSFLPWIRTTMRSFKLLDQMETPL

[7] = target: T4, Chymase (Homo sapiens, UniProt P23946); test: Compound was tested by chromogenic assay for the inhibition of human Serine protease chymase
T4 sequence (P23946 whole entry): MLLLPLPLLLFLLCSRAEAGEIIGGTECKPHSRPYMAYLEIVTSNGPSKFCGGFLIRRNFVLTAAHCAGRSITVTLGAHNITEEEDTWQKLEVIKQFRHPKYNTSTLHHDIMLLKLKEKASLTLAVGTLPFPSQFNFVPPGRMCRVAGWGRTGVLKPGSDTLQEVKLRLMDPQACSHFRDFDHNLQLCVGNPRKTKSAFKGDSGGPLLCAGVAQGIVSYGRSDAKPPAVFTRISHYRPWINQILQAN

| SMILES | IC50 [1] | IC50 [2] | remaining at 2 h [3] | IC50 [4] | also measured |
| --- | --- | --- | --- | --- | --- |
| CCCCCCC(NC(=O)OC(C)(C)C)C(C)(C)C(=O)N[C@@H](Cc1ccccc1)C(=O)OCC (stereo not given in full) | 1 µM | 6.3 µM |  |  |  |
| CCOC(=O)[C@H](Cc1ccccc1)NC(=O)C(C)(C)C(NC(=O)c1ccc(C#N)cc1)C(C)C (stereo not given in full) | 2.2 µM | 60 µM | 90% |  |  |
| CCOC(=O)[C@H](Cc1ccccc1)NC(=O)C(C)(C)C(CC(C)C)NC(=O)c1ccc(C#N)cc1 (stereo not given in full) |  |  | 41% |  |  |
| CCCCCCC(NC(=O)c1ccc(C#N)cc1)C(C)(C)C(=O)N[C@@H](Cc1ccccc1)C(=O)OCCC (stereo not given in full) | 0.23 µM | 17 µM | 97% | 0.27 µM | Ki [5]: 0.34 µM |
| CC(C)(C(=O)OC(=O)C(C)(C)C(CCc1ccccc1)NC(=O)c1ccc(C#N)cc1)C(CCc1ccccc1)NC(=O)c1ccc(C#N)cc1 (stereo not given) | 0.0021 µM | 0.3 µM |  |  |  |
| CCCCCCCCC(NC(=O)c1ccc(C#N)cc1)C(C)(C)C(=O)N[C@@H](Cc1ccccc1)C(=O)OCC (stereo not given in full) | 8.6 µM |  | 61% | 2.7 µM | IC50 [6]: 6.6 µM |
| CCCCCCC(NC(=O)c1ccc(C#N)cc1)C(C)(C)C(=O)N[C@@H](Cc1ccccc1)C(=O)OC(C)C (stereo not given in full) | 0.086 µM | 6.7 µM | 98% | 0.2 µM | IC50 [7]: 0.15 µM; Ki [5]: 0.07 µM |
| CCCCC(NC(=O)c1ccc(C#N)cc1)C(C)(C)C(=O)N[C@@H](Cc1ccccc1)C(=O)OCC (stereo not given in full) | 27 µM |  |  | 710 µM | IC50 [7]: 510 µM |
| CCCCCCC(NC(=O)c1ccc(C#N)cc1)C(C)(C)C(=O)N[C@@H](Cc1ccccc1)C(=O)OC (stereo not given in full) | 1.1 µM |  | 98% | 4.2 µM | IC50 [6]: 1.5 µM; Ki [5]: 12 µM |
| CCOC(=O)[C@H](Cc1ccccc1)NC(=O)C(C)(C)C(CCc1ccccc1)NC(=O)c1ccc(C#N)cc1 (stereo not given in full) | 0.25 µM |  |  |  |  |

Now from value to compound, other results behind:

| IC50 [1] | IC50 [2] | remaining at 2 h [3] | SMILES | IC50 [4] | also measured |
| --- | --- | --- | --- | --- | --- |
| 17 µM | 560 µM | < 1% | CCCCCCC(NC(=O)c1ccccc1)C(C)(C)C(=O)N[C@@H](Cc1ccccc1)C(=O)OCC (stereo not given in full) |  |  |
| 230 µM |  |  | CCCCCCC(NC(=O)c1ccc(C#N)cc1)C(C)(C)C(=O)N[C@@H](Cc1ccccc1)C(=O)OCc1ccccc1 (stereo not given in full) |  |  |
|  |  | 16% | CCCCCCCCCCC(NC(=O)c1ccc(C#N)cc1)C(C)(C)C(=O)N[C@@H](Cc1ccccc1)C(=O)OCC (stereo not given in full) |  |  |
| 4.2 µM | 220 µM |  | CCCCCCCCCCCCC(NC(=O)c1ccc(C#N)cc1)C(C)(C)C(=O)N[C@@H](Cc1ccccc1)C(=O)OCC (stereo not given in full) |  |  |
| 0.0026 µM | 0.54 µM |  | CCCCCCC(NC(=O)c1ccc(C#N)cc1)C(C)(C)C(=O)N[C@@H](Cc1ccccc1)C(=O)OCC (stereo in doubt; 3) | 0.007 µM | Ki [5]: 0.0045 µM |
| 3.4 µM |  | 91% | CCOC(=O)[C@H](Cc1ccccc1)NC(=O)C(C)(C)C(CC)NC(=O)c1ccc(C#N)cc1 (stereo not given in full) |  |  |
| 73 µM |  |  | CCCCCCC(NC(=O)c1ccc(C#N)cc1)C(C)(C)C(=O)N[C@@H](Cc1ccccc1)C(=O)OC(C)(C)C (stereo not given in full) |  |  |
|  |  | 6% | CCCCCCC(NC(=O)c1ccc(C#N)cc1F)C(C)(C)C(=O)N[C@@H](Cc1ccccc1)C(=O)OCC (stereo not given in full) |  |  |
|  |  | 3% | CCCCCC(NC(=O)c1ccc(C#N)cc1)C(C)(C)C(=O)N[C@@H](Cc1ccccc1)C(=O)OCC (stereo not given in full) |  |  |
|  |  | 11% | CCCC(NC(=O)c1ccc(C#N)cc1)C(C)(C)C(=O)N[C@@H](Cc1ccccc1)C(=O)OCC (stereo not given in full) |  |  |
| 12 µM |  |  | CCCCCCC(NC(=O)c1ccco1)C(C)(C)C(=O)N[C@@H](Cc1ccccc1)C(=O)OCC (stereo not given in full) |  |  |
| 0.0016 µM |  |  | CCCCCCC(NC(=O)c1ccc(C#N)cc1)C(C)(C)C(=O)N[C@@H](Cc1ccccc1)C(=O)OCC (stereo in doubt; 3-F) | 0.0086 µM |  |
|  |  | < 1% | CCCCCCCC(NC(=O)c1ccc(C#N)cc1)C(C)(C)C(=O)N[C@@H](Cc1ccccc1)C(=O)OCC (stereo not given in full) |  |  |
| 0.0051 µM |  |  | CCCCCCC(NC(=O)c1ccc(C#N)cc1)C(C)(C)C(=O)N[C@@H](Cc1ccccc1)C(=O)OCC (stereo in doubt; 3-R) | 0.014 µM |  |
